{"source": "ChEMBL document CHEMBL1149027", "about": "“Anti-AIDS agents, 10. Acacetin-7-O-beta-D-galactopyranoside, an anti-HIV principle from Chrysanthemum morifolium and a structure-activity correlation with some related flavonoids” (J Nat Prod, 1994)", "key": {"H9": {"system": "H9", "test": "Cytotoxicity against human H9 cells after 3 days", "format": "cell-based", "conditions": "H9, 72 h", "procedure,_shortened": "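Uninfected H9 lymphocytes, given the same 1 h mock incubation at 37° and washing, resuspended at 4 × 10^5 cells/ml. Cultured 3 days at 37° with compound. Cell density counted; IC50 = concentration inhibiting uninfected growth by 50%.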"}, "[1]": {"test": "Therapeutic index, ratio of IC50 for human H9 cells to EC50 for HIV1 3B", "format": "cell-based", "conditions": "read-out: TI"}, "[2]": {"system": "Human immunodeficiency virus 1", "test": "Antiviral activity against HIV1 3B infected in human H9 cells assessed as inhibition of viral replication after 3 days by p24 antigen capture assay", "format": "functional, organism-based", "conditions": "Human immunodeficiency virus 1, 3B, H9, 72 h"}}, "note": "pEC50, pIC50: −log10 of the molar value."}
{"smiles": "O=c1cc(-c2ccc(Cl)cc2)oc2cc(O)cc(O)c12", "values": [{"measurement": "pIC50", "setting": "H9", "result": 4.80}, {"measurement": "selectivity ratio", "setting": "[1]", "result": 4}, {"measurement": "pEC50", "setting": "[2]", "result": 5.40}]}
{"smiles": "O=c1cc(-c2ccccc2)oc2c([N+](=O)[O-])c(O)cc(O)c12", "values": [{"measurement": "pIC50", "setting": "H9", "result": 4.92}, {"measurement": "selectivity ratio", "setting": "[1]", "result": 1}, {"measurement": "pEC50", "setting": "[2]", "result": 4.92}]}
{"smiles": "COc1ccc(-c2cc(=O)c3c(O)cc(O[C@@H]4O[C@H](CO[C@@H]5O[C@H](C)[C@@H](O)[C@H](O)[C@@H]5O)[C@@H](O)[C@H](O)[C@H]4O)cc3o2)cc1", "values": [{"measurement": "pIC50", "setting": "H9", "result": "< 3.64"}, {"measurement": "pEC50", "setting": "[2]", "result": "< 3.64"}]}
{"smiles": "CC(=O)OC[C@H]1O[C@@H](Oc2cc(OC(C)=O)c3c(=O)cc(-c4ccc(OC(C)=O)c(OC(C)=O)c4)oc3c2)[C@H](OC(C)=O)[C@@H](OC(C)=O)[C@@H]1OC(C)=O", "values": [{"measurement": "pIC50", "setting": "H9", "result": 5.22}, {"measurement": "selectivity ratio", "setting": "[1]", "result": 1}, {"measurement": "pEC50", "setting": "[2]", "result": 5.22}]}
{"smiles": "O=C(CNC(=O)OCc1ccccc1)Oc1cc(O)c2c(=O)cc(-c3ccccc3)oc2c1", "values": [{"measurement": "pIC50", "setting": "H9", "result": 4.52}, {"measurement": "selectivity ratio", "setting": "[1]", "result": 3}, {"measurement": "pEC50", "setting": "[2]", "result": 5.05}]}
{"smiles": "Nc1c(O)cc(O)c2c(=O)cc(-c3ccccc3)oc12", "values": [{"measurement": "pIC50", "setting": "H9", "result": 4.47}, {"measurement": "selectivity ratio", "setting": "[1]", "result": 3}, {"measurement": "pEC50", "setting": "[2]", "result": 4.96}]}
{"smiles": "O=c1cc(-c2ccc(Br)cc2)oc2cc(O)cc(O)c12", "values": [{"measurement": "pIC50", "setting": "H9", "result": 4.68}, {"measurement": "selectivity ratio", "setting": "[1]", "result": 4}, {"measurement": "pEC50", "setting": "[2]", "result": 5.30}]}
{"smiles": "CCCc1cc(=O)c2c(O)cc(O)cc2o1", "values": [{"measurement": "pIC50", "setting": "H9", "result": 4.14}, {"measurement": "selectivity ratio", "setting": "[1]", "result": 3}, {"measurement": "pEC50", "setting": "[2]", "result": 4.57}]}
{"smiles": "O=c1cc(-c2cccc(Cl)c2)oc2cc(O)cc(O)c12", "values": [{"measurement": "pIC50", "setting": "H9", "result": 4.85}, {"measurement": "selectivity ratio", "setting": "[1]", "result": 3}, {"measurement": "pEC50", "setting": "[2]", "result": 5.40}]}
{"smiles": "O=c1cc(C2CCCCC2)oc2cc(O)cc(O)c12", "values": [{"measurement": "pIC50", "setting": "H9", "result": 4.38}, {"measurement": "selectivity ratio", "setting": "[1]", "result": 2}, {"measurement": "pEC50", "setting": "[2]", "result": 4.72}]}
{"smiles": "O=c1cc(-c2ccc(F)cc2)oc2cc(O)cc(O)c12", "values": [{"measurement": "pIC50", "setting": "H9", "result": 4.89}, {"measurement": "selectivity ratio", "setting": "[1]", "result": 3}, {"measurement": "pEC50", "setting": "[2]", "result": 5.40}]}
{"smiles": "COc1ccc(-c2cc(=O)c3c(O)cc(O[C@@H]4O[C@H](CO)[C@H](O)[C@H](O)[C@H]4O)cc3o2)cc1", "values": [{"measurement": "pIC50", "setting": "H9", "result": 4.43}, {"measurement": "selectivity ratio", "setting": "[1]", "result": 5}, {"measurement": "pEC50", "setting": "[2]", "result": 5.10}]}
{"smiles": "O=c1cc(-c2ccccc2)oc2c([N+](=O)[O-])c(O)c([N+](=O)[O-])c(O)c12", "values": [{"measurement": "pIC50", "setting": "H9", "result": 3.43}, {"measurement": "selectivity ratio", "setting": "[1]", "result": 1}, {"measurement": "pEC50", "setting": "[2]", "result": 3.43}]}
{"smiles": "O=c1cc(-c2ccccc2Cl)oc2cc(O)cc(O)c12", "values": [{"measurement": "pIC50", "setting": "H9", "result": 4.77}, {"measurement": "selectivity ratio", "setting": "[1]", "result": 3}, {"measurement": "pEC50", "setting": "[2]", "result": 5.30}]}
{"smiles": "O=c1cc(-c2ccc(O)cc2)oc2cc(O[C@@H]3O[C@H](CO)C(O)[C@H](O)[C@H]3O)cc(O)c12", "note": "(single isomer, unassigned) [APIGETRIN]", "values": [{"measurement": "pIC50", "setting": "H9", "result": 3.94}, {"measurement": "selectivity ratio", "setting": "[1]", "result": 2}, {"measurement": "pEC50", "setting": "[2]", "result": 4.21}]}
{"smiles": "O=c1cc(-c2ccccc2)oc2c(O)c(O)ccc12", "note": "[7,8-DIHYDROXYFLAVONE]", "values": [{"measurement": "pIC50", "setting": "H9", "result": 4.85}, {"measurement": "selectivity ratio", "setting": "[1]", "result": 1}, {"measurement": "pEC50", "setting": "[2]", "result": 5.00}]}
{"smiles": "O=c1cc(-c2ccc(O)cc2)oc2cc(O)cc(O)c12", "note": "[APIGENIN]", "values": [{"measurement": "pIC50", "setting": "H9", "result": 4.46}, {"measurement": "selectivity ratio", "setting": "[1]", "result": 4}, {"measurement": "pEC50", "setting": "[2]", "result": 5.05}]}
{"smiles": "O=C(O)[C@H]1O[C@@H](Oc2cc3oc(-c4ccccc4)cc(=O)c3c(O)c2O)[C@H](O)[C@@H](O)[C@@H]1O", "note": "[BAICALIN]", "values": [{"measurement": "pIC50", "setting": "H9", "result": 4.14}, {"measurement": "selectivity ratio", "setting": "[1]", "result": "< 1"}, {"measurement": "pEC50", "setting": "[2]", "result": 3.95}]}
{"smiles": "CC(=O)Oc1cc(OC(C)=O)c2c(=O)cc(-c3ccccc3)oc2c1", "note": "[CHRYSIN DIACETATE]", "values": [{"measurement": "pIC50", "setting": "H9", "result": "< 3.43"}, {"measurement": "pEC50", "setting": "[2]", "result": 4.25}]}
{"smiles": "O=c1cc(-c2ccccc2)oc2cc(O)cc(O)c12", "note": "[CHRYSIN]", "values": [{"measurement": "pIC50", "setting": "H9", "result": 4.33}, {"measurement": "selectivity ratio", "setting": "[1]", "result": 9}, {"measurement": "pEC50", "setting": "[2]", "result": 5.30}]}
{"smiles": "Oc1cc(O)c2c(c1)O[C@H](c1ccc(O)c(O)c1)[C@@H](O)C2", "note": "[CIANIDANOL]", "values": [{"measurement": "pIC50", "setting": "H9", "result": "< 3.46"}, {"measurement": "pEC50", "setting": "[2]", "result": "< 3.46"}]}
{"smiles": "O=c1c(O)c(-c2ccc(O)c(O)c2)oc2cc(O)ccc12", "note": "[FISETIN]", "values": [{"measurement": "pIC50", "setting": "H9", "result": 3.80}, {"measurement": "selectivity ratio", "setting": "[1]", "result": 1}, {"measurement": "pEC50", "setting": "[2]", "result": 3.91}]}
{"smiles": "O=C1CC(c2ccccc2)Oc2ccccc21", "note": "(stereo not drawn) [FLAVANONE]", "values": [{"measurement": "pIC50", "setting": "H9", "result": 4.35}, {"measurement": "selectivity ratio", "setting": "[1]", "result": 1}, {"measurement": "pEC50", "setting": "[2]", "result": 4.24}]}
{"smiles": "O=c1cc(-c2ccccc2)oc2ccccc12", "note": "[FLAVONE]", "values": [{"measurement": "pIC50", "setting": "H9", "result": 4.17}, {"measurement": "selectivity ratio", "setting": "[1]", "result": 1}, {"measurement": "pEC50", "setting": "[2]", "result": 4.30}]}
{"smiles": "O=c1c(O)c(-c2ccccc2)oc2ccccc12", "note": "[FLAVONOL]", "values": [{"measurement": "pIC50", "setting": "H9", "result": 4.77}, {"measurement": "selectivity ratio", "setting": "[1]", "result": 1}, {"measurement": "pEC50", "setting": "[2]", "result": 4.89}]}
{"smiles": "O=c1c(O)c(-c2ccccc2)oc2cc(O)cc(O)c12", "note": "[GALANGIN]", "values": [{"measurement": "pIC50", "setting": "H9", "result": 4.36}, {"measurement": "selectivity ratio", "setting": "[1]", "result": 2}, {"measurement": "pEC50", "setting": "[2]", "result": 4.55}]}
{"smiles": "O=c1cc(-c2ccc(O)c(O)c2)oc2cc(O[C@@H]3O[C@H](CO)[C@@H](O)[C@H](O)[C@H]3O)cc(O)c12", "note": "[GALUTEOLIN]", "values": [{"measurement": "pIC50", "setting": "H9", "result": 4.60}, {"measurement": "selectivity ratio", "setting": "[1]", "result": 3}, {"measurement": "pEC50", "setting": "[2]", "result": 5.15}]}
{"smiles": "COc1ccc([C@@H]2CC(=O)c3c(O)cc(O[C@@H]4O[C@H](CO[C@@H]5O[C@@H](C)[C@H](O)[C@@H](O)[C@H]5O)[C@@H](O)[C@H](O)[C@H]4O)cc3O2)cc1O", "note": "[HESPERIDIN]", "values": [{"measurement": "pIC50", "setting": "H9", "result": "< 3.79"}, {"measurement": "pEC50", "setting": "[2]", "result": "< 3.79"}]}
{"smiles": "O=c1cc(-c2ccc(O)c(O)c2)oc2cc(O)cc(O)c12", "note": "[LUTEOLIN]", "values": [{"measurement": "pIC50", "setting": "H9", "result": 4.80}, {"measurement": "selectivity ratio", "setting": "[1]", "result": 2}, {"measurement": "pEC50", "setting": "[2]", "result": 5.00}]}
{"smiles": "O=c1c(O)c(-c2ccc(O)cc2O)oc2cc(O)cc(O)c12", "note": "[MORIN]", "values": [{"measurement": "pIC50", "setting": "H9", "result": "< 3.48"}, {"measurement": "pEC50", "setting": "[2]", "result": "< 3.48"}]}
{"smiles": "O=c1c(O)c(-c2cc(O)c(O)c(O)c2)oc2cc(O)cc(O)c12", "note": "[MYRICETIN]", "values": [{"measurement": "pIC50", "setting": "H9", "result": 4.16}, {"measurement": "selectivity ratio", "setting": "[1]", "result": 2}, {"measurement": "pEC50", "setting": "[2]", "result": 4.46}]}
{"smiles": "O=C1C[C@@H](c2ccc(O)cc2)Oc2cc(O)cc(O)c21", "note": "[NARINGENIN]", "values": [{"measurement": "pIC50", "setting": "H9", "result": 3.53}, {"measurement": "selectivity ratio", "setting": "[1]", "result": 3}, {"measurement": "pEC50", "setting": "[2]", "result": 4.04}]}
{"smiles": "Cc1cc(=O)c2c(O)cc(O)cc2o1", "note": "[NOREUGENIN]", "values": [{"measurement": "pIC50", "setting": "H9", "result": 3.67}, {"measurement": "selectivity ratio", "setting": "[1]", "result": 4}, {"measurement": "pEC50", "setting": "[2]", "result": 4.31}]}
{"smiles": "O=c1c(O)c(-c2ccc(O)c(O)c2)oc2cc(O)cc(O)c12", "note": "[QUERCETIN]", "values": [{"measurement": "pIC50", "setting": "H9", "result": 3.88}, {"measurement": "selectivity ratio", "setting": "[1]", "result": 1}, {"measurement": "pEC50", "setting": "[2]", "result": 3.88}]}
{"smiles": "Cc1cn([C@H]2C[C@H](N=[N+]=[N-])[C@@H](CO)O2)c(=O)[nH]c1=O", "note": "[ZIDOVUDINE]", "values": [{"measurement": "pEC50", "setting": "[2]", "result": 7.40}]}
